Sampled rows, rich in hits. Any-hit rate of the full collection: about 1.8%.
PABP1 MLLE inh: inhibitors of microRNA-mediated deadenylation, human PABP1 MLLE binding; P11940; GST-MLLE / FITC-PAM2 fluorescence polarization; inhibition, % at 20 µM; actives 0.36% (n = 360,000); in the data active = inhibition above about 35%, passing the limit was not always enough
Target sequence (P11940 whole entry, looked up): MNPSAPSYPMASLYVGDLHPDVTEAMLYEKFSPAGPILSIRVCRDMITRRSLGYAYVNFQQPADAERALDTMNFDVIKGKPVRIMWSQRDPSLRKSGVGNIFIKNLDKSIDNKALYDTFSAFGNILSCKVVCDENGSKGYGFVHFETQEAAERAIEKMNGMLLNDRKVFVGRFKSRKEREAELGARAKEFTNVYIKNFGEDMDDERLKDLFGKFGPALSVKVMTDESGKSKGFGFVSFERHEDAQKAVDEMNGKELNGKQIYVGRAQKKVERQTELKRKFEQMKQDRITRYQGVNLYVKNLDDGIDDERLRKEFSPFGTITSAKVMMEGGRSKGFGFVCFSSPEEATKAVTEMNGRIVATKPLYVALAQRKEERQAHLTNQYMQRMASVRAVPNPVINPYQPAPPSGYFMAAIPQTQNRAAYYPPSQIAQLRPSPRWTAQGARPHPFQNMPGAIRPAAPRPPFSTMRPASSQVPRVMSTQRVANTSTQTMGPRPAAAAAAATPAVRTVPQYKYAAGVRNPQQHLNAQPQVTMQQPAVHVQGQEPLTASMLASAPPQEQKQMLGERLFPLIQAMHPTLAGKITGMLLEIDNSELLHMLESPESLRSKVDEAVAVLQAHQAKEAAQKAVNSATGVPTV
eIF4H inh: inhibitors of RNA binding by human eIF4H | AID 2012 | eIF4H fluorescence polarization binding assay | inhibition, % at 35 µM | Q15056 | actives 0.94% (n = 290,000);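 also: calls also rest on retests at 20 µM and on dose response follow-up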
MT1-MMP act inh: inhibitors of human MT1-MMP activation. HT1080 RFP-PRO-GFP cells, GFP/RFP ratio fluorescence, overnight; percent of plate control window, DMSO zero. actives 0.061% (n = 360,000). P50281. GFP/RFP ratio change, % at 20 µM. AID 651647;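 active = GFP/RFP ratio change of at least 30% with cell ATP level not reduced by more than half and red fluorescence within 50% of control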
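Material: RFP-PRO-GFP reporter HT1080 cells. Dosing: single-point 20 µM compound, 1% DMSO. Controls: DMSO and RFP-L50D-GFP cell wells. Timing: cells overnight before dosing, compound overnight, 37 °C, 5% CO2. Measure: GFP/RFP fluorescence ratio.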
PABP polyA inh: blocks human PABP binding to poly(A) RNA; actives 1% (n = 290,000); calls only at 35 µM; fluorescence polarization; P11940; AID 2014;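 also: calls also rest on retests at 20 µM and on dose response follow-up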
SKN-1 inh: blocks SKN-1 activity in C. elegans; actives 0.49% (n = 360,000); inhibition, % at 21.8 µM; AID 624304; C. elegans VP596 Pgst-4::GFP/RFP ratio, acrylamide-induced, 24 h;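 active = interference check ratio from 0.5 to 1.5 plus GFP to RFP signal ratio inhibition reaching or exceeding a fixed threshold, cut at about 30% in these data, passing the limit was not always enough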
Hits are given with their value; n = inactive; u = inconclusive; x = not tested or not shown; + = active, no number. Unless noted, no rule for the calls is given here.

SMILES | PABP1 MLLE inh | eIF4H inh | MT1-MMP act inh | PABP polyA inh | SKN-1 inh
C=CCOC(=O)C1=C(C)OC(N)=C(C#N)C1c1ccoc1 (stereo unspecified) | n | 102 | n | n | n
COc1ccc(CCNC(=O)CSc2nc3[nH]ncc3c(=O)n2-c2ccc(Br)cc2)cc1OC | n | n | n | n | n
Nc1ccccc1NC1=CC(=O)CC(c2ccco2)C1 (stereo unspecified) | n | 91 | n | + | n
CCOC(=O)CSCC(NC(=O)OC(C)(C)C)C(=O)OCC (stereo unspecified) | n | n | n | n | n
CN1C(=O)c2cccc(NCCCN3C(=O)c4ccccc4C3=O)c2C1=O | n | 66 | n | + | n
O=C(NCc1ccco1)c1ccc(Cn2cc([N+](=O)[O-])cn2)o1 | n | n | n | n | n
O=C(O)CCCNc1cc(N2CCC3(CC2)OCCO3)c2noc3c2c1C(=O)c1ccccc1-3 | x | 115.0 | x | + | x
O=C(C=Cc1ccccc1)CC(c1ccccc1)N1CCOCC1 (stereo unspecified) | n | x | n | x | 83
CCc1cc(=O)oc2cc(OC(C)C(=O)N3CC[C@@]4(O)CCCC[C@H]4C3)ccc12 (stereo partly specified) | n | x | n | x | n
Cn1cccc1C1Nc2ccccc2NC2=C1C(=O)CC(C)(C)C2 (stereo unspecified) | n | n | n | + | n
COC(=O)c1c(C)[nH]c(C(=O)N2CCN(c3ccc(OC)cc3)CC2)c1C | x | u | x | + | x
CC(Nc1cc(N2CCN(S(C)(=O)=O)CC2)ccc1[N+](=O)[O-])c1ccccc1 (stereo unspecified) | n | n | n | n | n
Cc1c(Cl)c([N+](=O)[O-])nn1CCCC(=O)NCCc1ccccc1 | n | n | n | n | n
O=C1c2ccc(-c3ccc4c(c3)C(=O)N(CCCO)C4=O)cc2C(=O)N1CCCO | n | n | n | n | n
Cc1cccc(Cn2c(Sc3nc(C)cs3)nc3c2c(=O)[nH]c(=O)n3C)c1 | n | n | n | n | 40.4
O=C(O)COc1ccc(/C=N/NC(=O)C(O)(c2ccccc2)c2ccccc2)cc1 | n | n | n | n | 40
CC(C)CN(CCNC(=O)CN1C(=O)COc2ccc(S(=O)(=O)N3CCC(C)CC3)cc21)CC(C)C | n | n | n | n | n
O=C(O)c1cccc(N2C(=O)c3cccc4cccc(c34)C2=O)c1 | n | n | n | n | n
CCN(Cc1cnn(C)c1)C(=O)c1ccc2nc(Cc3cccc(Cl)c3)oc2c1 | n | n | n | n | n
N#C/C(=N/Nc1ccc(OC(F)(F)F)cc1)C(N)=S | 41.2 | n | n | n | 54.5
O=C(O)c1ccc(N2C(=O)/C(=C/C=C/c3ccccc3)SC2=S)cc1 | n | n | n | n | n
COc1ccc(C(=O)CSc2nc3nn(-c4ccccc4)c(=O)c-3c3n2CCCCC3)c(OC)c1 | n | x | n | x | n
CC1=C(C#N)c2nc(N)c(C#N)c(C)c2/C1=C\c1ccc(-c2ccccc2C(=O)O)o1 | n | 85.9 | n | + | 43.4
O=C(CN1CCN(c2ccc(F)cc2)CC1)Nc1ccccc1[N+](=O)[O-] | n | 60 | n | + | n
CN1CCc2c(sc(/N=C/c3ccco3)c2C(N)=O)C1 | n | 68 | n | + | n
SMILES | PABP1 MLLE inh | eIF4H inh | MT1-MMP act inh | PABP polyA inh | SKN-1 inh
CCN1C(=O)C(=O)N(CC(=O)Nc2ccccc2OC(F)F)C1=O | n | x | n | x | n
O=C(Nc1ccc(S(=O)(=O)Nc2nccs2)cc1)c1ccc(F)c(S(=O)(=O)N2CCOCC2)c1 | n | 52 | n | n | n
COc1ccc(C2=C(N)c3ccccc3C2=O)cc1 | n | n | n | n | n
COc1ccccc1NC(=O)c1sc2nc(Cc3ccccc3)cc(C(F)(F)F)c2c1N | n | 65 | n | + | n
O=C(NN1C(=O)/C(=C/C=C/c2ccco2)SC1=S)c1ccncc1 | n | 84 | n | + | n
O=C(CSc1nc(O)cc(=O)[nH]1)Nc1ccc2c(c1)CCC2 | n | n | n | n | 45.6
C/C(O)=c1/c(=O)nc2cccc3c2=c1c1ccccc1c3=O | 47 | u | n | u | n
Fc1ccc(-n2nnc(-c3nccs3)n2)cc1 | n | n | n | n | 71.4
Cc1c(NC(=O)CSc2ccc(Cl)cc2)c(=O)n(-c2ccccc2)n1C | n | n | n | n | n
CC(/C=N/n1c(-c2cc(C)[nH]n2)n[nH]c1=S)=C\c1ccccc1 | n | + | n | + | n
COc1cccc(NC(=O)CN(C)C(C)C(=O)N2CCCC2)c1 (stereo unspecified) | n | x | n | x | n
CCCOc1ccc(/C=C2\SC(=S)N(CC3CCCO3)C2=O)cc1 (stereo unspecified) | n | n | n | n | n
CCOC(=O)Cc1csc(NC(=O)/C=C/c2cccc(Br)c2)n1 | n | + | n | + | n
O=C(Oc1c(CN2CCOCC2)cc(Cl)c2cccnc12)c1ccccc1F | n | u | n | + | n
N=C1/C(=C/c2cccs2)C(=O)N=C2SN=C(SCc3ccccc3)N12 | n | n | n | n | n
CCOC(=O)[C@]12CCC=C1N(Cc1ccc3c(c1)OCO3)C(=O)[C@H](CC(=O)NCCC(C)C)C2 | x | x | n | x | n
COc1cccc(CNC(=O)c2ccc(C)c(NC3=NC4CS(=O)(=O)CC4S3)c2)c1 (stereo unspecified) | n | n | n | n | n
Oc1ccc(C(=S)N2CCCCCC2)cc1 | 36.6 | n | n | n | n
Cc1ccc[n+](CC(=O)/C=C2\N(C)c3ccccc3C2(C)C)c1 | n | n | n | n | n
COc1ccc(NS(=O)(=O)c2cc(NC(=O)CCSc3ccccc3)ccc2OC)cc1 | n | 5.3 | n | + | n
CC1=C/C(=C(\c2cc(C)c(O)c(Br)c2)c2ccccc2S(=O)(=O)O)C=C(Br)C1=O | n | n | n | n | n
CC(O)CNc1nc2sc3c(c2c(=O)n1Cc1ccco1)CCCCC3 (stereo unspecified) | n | n | n | n | n
O=c1ccc2cc3c4c(c2o1)CCCN4CCC3 | n | u | n | u | n
COc1ccc(-c2cc(=O)c3c(O)c(OC)c(O)cc3o2)cc1 | n | n | n | n | n
CCN(CC)c1ccc(/C=N/Nc2nn[nH]n2)cc1 | n | 51 | n | + | n
C[C@@H]1CN([C@@H](C)CO)C(=O)c2cc(NC(=O)Nc3ccccc3)ccc2O[C@@H](C)CCCCO[C@H]1CN(C)C(=O)Nc1ccc(C(F)(F)F)cc1 | n | x | n | x | n
CC(C)C(C(=O)O)N1C(=O)/C(=C/C=C/c2ccco2)SC1=S (stereo unspecified) | n | 91 | n | + | n
Cc1ccc2c(c1)c(=O)c1c3n2CCN(C(=O)CCl)C3CC1 (stereo unspecified) | n | u | n | + | n

Source: PubChem
